Source: ChEMBL document CHEMBL4602675, “The Marine Natural Product Manzamine A Inhibits Cervical Cancer by Targeting the SIX1 Protein” (J Nat Prod, 2020)
The source made the active and inactive calls. The rule behind the calls is not given here.

Legend:
[1] = system: C-33-A; test: Inhibition of colony formation in human C33A cells at 2 to 4 uM afer 1 week by crystal violet staining based assay; assay type: functional, cell-based
Method in brief: (§1)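 Cells were grown in DMEM with 10% FBS, seeded at 1 × 10^3 cells/ml in six-well plates, incubated overnight, then exposed to 2 or 4 μM at 37 °C under 5% CO2 for one week. Colonies were fixed with 4% paraformaldehyde, stained with 0.5% crystal violet and photographed.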

[2] = system: SiHa; test: Inhibition of colony formation in human SiHa cells at 2 to 4 uM afer 1 week by crystal violet staining based assay; assay type: functional, cell-based; method in brief: as §1
[3] = system: SiHa; test: Effect on total-Rb in human SiHa cells assessed decrease in Rb protein level at 2 to 4 uM after 48 hrs by Western blot analysis; assay type: ADME, cell-based
Method in brief: (§2)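 Cells were seeded at 1 × 10^6 per 100 mm dish and treated next day with 2 or 4 μM for 48 h. They were trypsinised, PBS-washed and lysed in RIPA with protease inhibitors. Equal protein was run on SDS-PAGE and transferred to PVDF. Primary antibodies were used at 1:500, with BSA 3% for blocking and antibodies for CK2α, Rb and pRb, otherwise 5% milk in TBST. HRP secondary at 1:2000, chemiluminescence detection.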

[4] = system: SiHa; test: Cell cycle arrest in human SiHa cells assessed as accumulation at G2/M phase at 4 uM after 72 hrs by propidium iodide staining based flow cytometric analysis (reference value: 18%); assay type: functional
Method in brief: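 Cells in DMEM with 10% FBS, 2 mM L-glutamine, pen-strep, 37 °C, 5% CO2; seeded and left overnight, then treated at 4 μM with DMSO as control. Harvested by trypsin at 24, 48 or 72 h, fixed in chilled 70% ethanol 30 min on ice, RNase A (1 mg/mL) 30 min at room temperature, PI (20 μg/mL). Flow cytometry, ≥10 000 events, G0/G1, S, G2/M fractions; mean ± SEM.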

[5] = system: HeLa; test: Cell cycle arrest in human HeLa cells assessed as accumulation at Sub G1 phase at 4 uM after 24 hrs by propidium iodide staining based flow cytometric analysis (reference value: 2.2%); assay type: functional
Method in brief: (§3)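 Cells in DMEM/10% FBS at 37 °C, 5% CO2 were given 4 μM for 24, 48 or 72 h, with DMSO as control. After trypsinization they were fixed in chilled 70% ethanol on ice for 30 min, treated with RNase A (1 mg/mL) for 30 min at room temperature, and stained with PI (20 μg/mL). At least 10 000 events were read by flow cytometry to give sub-G1, G0/G1, S and G2/M fractions; mean ± SEM.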

[6] = system: HeLa; test: Cell cycle arrest in human HeLa cells assessed as accumulation at Sub G1 phase at 4 uM after 48 hrs by propidium iodide staining based flow cytometric analysis (reference value: 2.1%); assay type: functional; method in brief: as §3
[7] = system: HeLa; test: Cell cycle arrest in human HeLa cells assessed as accumulation at G0/G1 phase at 4 uM after 48 hrs by propidium iodide staining based flow cytometric analysis (reference value: 69.6%); assay type: functional; method in brief: as §3
[8] = system: HeLa; test: Cell cycle arrest in human HeLa cells assessed as accumulation at G2/M phase at 4 uM after 48 hrs by propidium iodide staining based flow cytometric analysis (reference value: 16.2%); assay type: functional
[9] = system: Ca-Ski; test: Cell cycle arrest in human CaSki cells assessed as accumulation at G2/M phase at 4 uM after 72 hrs by propidium iodide staining based flow cytometric analysis (reference value: 15.2%); assay type: functional
[10] = system: C-33-A; test: Induction of apoptosis in human C33A cells assessed as necrotic cells at 4 uM after 24 hrs by Annexin V-FITC/PI double staining based flow cytometric analysis; assay type: functional
[11] = system: C-33-A; test: Induction of apoptosis in human C33A cells assessed as viable cells at 4 uM after 48 hrs by Annexin V-FITC/PI double staining based flow cytometric analysis (reference value: 82.8%); assay type: functional; details: read-out: Activity
[12] = system: SiHa; test: Induction of apoptosis in human SiHa cells assessed as viable cells at 4 uM after 48 hrs by Annexin V-FITC/PI double staining based flow cytometric analysis (reference value: 93.7%); assay type: functional; details: read-out: Activity
[13] = system: HeLa; test: Induction of apoptosis in human HeLa cells assessed as early apoptotic cells at 4 uM after 24 hrs by Annexin V-FITC/PI double staining based flow cytometric analysis (reference value: 6.3%); assay type: functional
[14] = system: Ca-Ski; test: Cell cycle arrest in human CaSki cells assessed as increase in accumulation at G0/G1 phase at 4 uM incubated for 24 hrs by propidium iodide staining based flow cytometric analysis; assay type: functional; method in brief: as §3
[15] = target: T1, Protein E7 (Human papillomavirus 16) (UniProt P03129); test: Inhibition of Human papillomavirus type16 derived E7 in human CaSki cells assessed as decrease in phosphorylation of Rb at 2 to 4 uM after 48 hrs by Western blot analysis; assay type: cell-based; details: Ca-Ski; method in brief: as §2
T1 sequence (whole entry): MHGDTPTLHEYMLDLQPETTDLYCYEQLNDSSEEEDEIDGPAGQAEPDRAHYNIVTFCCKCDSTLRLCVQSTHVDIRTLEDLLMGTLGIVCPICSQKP

[16] = system: C-33-A; test: Cell cycle arrest in human C33A cells assessed as increase in p53 protein expression at 2 to 4 uM after 48 hr by Western lot analysis; assay type: functional, cell-based
Method in brief: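 Western blot. 1 × 10^6 cells were seeded per 100 mm dish and exposed the next day to 2 or 4 μM for 48 h. Cells were trypsinized and lysed in RIPA buffer with protease inhibitors. Equal protein was run on SDS-PAGE and transferred to PVDF, which was blocked in 5% milk/TBST. Anti-p53 and anti-p21 (also GAPDH) were used at 1:500 and HRP secondary at 1:2000; chemiluminescent detection.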

[17] = target: T2, Homeobox protein SIX1 (Homo sapiens) (UniProt Q15475); test: Inhibition of SIX1 in human CaSki cells at 2 to 4 uM after 48 hrs by Western blot analysis; assay type: cell-based; details: Ca-Ski; method in brief: as §2
T2 sequence (whole entry): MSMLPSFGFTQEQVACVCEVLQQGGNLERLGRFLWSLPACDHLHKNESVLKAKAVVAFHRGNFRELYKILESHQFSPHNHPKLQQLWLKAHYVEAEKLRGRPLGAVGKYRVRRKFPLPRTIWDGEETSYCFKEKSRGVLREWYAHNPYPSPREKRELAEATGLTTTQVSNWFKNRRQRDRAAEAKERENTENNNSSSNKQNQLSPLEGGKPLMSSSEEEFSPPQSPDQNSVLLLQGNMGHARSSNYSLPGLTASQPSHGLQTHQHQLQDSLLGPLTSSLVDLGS

[18] = target: Casein kinase II subunit alpha (Homo sapiens) (UniProt P68400); test: Inhibition of CK2alpha in human SiHa cells at 2 to 4 uM after 48 hrs by Western blot analysis; assay type: cell-based; method in brief: as §2
[19] = target: Casein kinase II subunit alpha (Homo sapiens) (UniProt P68400); test: Potency index, ratio for inhibition activity of apigenin to test compound for inhibition of CK2alpha in human SiHa cells after 48 hrs by Western blot analysis; assay type: cell-based
Method in brief: (§4)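 Cells plated at 1 × 10^6 per 100 mm dish and treated next day for 48 h with test compound (2 or 4 μM) or apigenin (10, 20 or 40 μM). RIPA lysates with protease inhibitors; equal protein loaded for SDS-PAGE, then PVDF transfer. Blocked in 5% milk/TBST (3% BSA for CK2α); anti-SIX1 or anti-CK2α 1:500, HRP secondary 1:2000; chemiluminescent detection.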

[20] = target: Casein kinase II subunit alpha (Homo sapiens) (UniProt P68400); test: Potency index, ratio for inhibition activity of apigenin to test compound for inhibition of CK2alpha in human CaSki cells after 48 hrs by Western blot analysis; assay type: cell-based; details: Ca-Ski; method in brief: as §4

Sequence of Casein kinase II subunit alpha (Homo sapiens) (P68400 whole entry, looked up): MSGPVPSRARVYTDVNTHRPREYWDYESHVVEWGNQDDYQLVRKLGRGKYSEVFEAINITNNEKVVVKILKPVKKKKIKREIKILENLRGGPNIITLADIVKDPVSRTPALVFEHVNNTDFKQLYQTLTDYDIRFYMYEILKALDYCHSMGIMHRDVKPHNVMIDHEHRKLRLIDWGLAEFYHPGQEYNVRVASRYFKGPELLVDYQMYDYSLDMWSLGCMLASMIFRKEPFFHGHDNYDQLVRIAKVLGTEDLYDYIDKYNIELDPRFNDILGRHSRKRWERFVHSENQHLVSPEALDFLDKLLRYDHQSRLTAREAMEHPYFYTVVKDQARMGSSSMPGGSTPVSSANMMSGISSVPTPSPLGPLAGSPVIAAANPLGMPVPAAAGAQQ

`O[C@]12C=C(c3nccc4c3[nH]c3ccccc34)[C@@H]3CCN(CCCC/C=C\CC1)C[C@@]31C[C@@H]3/C=C\CCCCN3[C@H]12` [MANZAMINE A] was tested, and the inhibition [1] was “Active”, the inhibition [2] was “Active” and the Activity [3] was “Toxic”. For the same molecule, the Activity [4] was 12.7%, the Activity [5] was 2.1% and the Activity [6] was 5.1%. For the same molecule, the Activity [7] was 63.9%, the Activity [8] was 20.8% and the Activity [9] was 10.2%. It also gave an Activity [10] of 6.3%, a viability at 4 µM [11] of 63.6% and a viability at 4 µM [12] of 66.4%. For the same molecule, the Activity [13] was 10.5%, the “fold change (FC)” value [14] was 1.4 and the inhibition [15] was “Active”. The Activity [16] was “inactive”, the inhibition [17] was “Active” and the inhibition [18] was “Active”. The Ratio [19] was 10 and the Ratio [20] was 10.
